Results reported in publication PMC6118327 (Biochimica et biophysica acta. Biomembranes, 2017).
Changes are numbered by the printed parent chain. pIC50: −log10 of the molar value. “And” between values parts separate entries of the source, which are not always exact repeats. Identical values can stand only once.

Key:
Type in all cases: biochemical
mUCP3 = target: T1, mUCP3 (Mus musculus, UniProt P56501); conditions: 15 mol% AA
T1 sequence (P56501 1-308): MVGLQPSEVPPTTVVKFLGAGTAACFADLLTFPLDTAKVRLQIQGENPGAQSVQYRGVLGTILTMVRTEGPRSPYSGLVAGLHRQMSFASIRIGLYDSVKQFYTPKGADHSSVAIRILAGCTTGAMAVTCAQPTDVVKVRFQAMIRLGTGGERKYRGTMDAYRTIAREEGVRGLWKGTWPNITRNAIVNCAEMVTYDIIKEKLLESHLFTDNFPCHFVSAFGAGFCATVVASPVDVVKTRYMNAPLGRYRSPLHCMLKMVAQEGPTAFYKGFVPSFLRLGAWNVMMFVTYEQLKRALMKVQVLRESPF
Method in brief: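 Recombinant mouse protein reconstituted into DOPC/DOPE/CL (45:45:10) liposomes. Bilayers formed at 1.5 mg/ml lipid, 6 μg protein/mg lipid, AA 10 or 15 mol%. Run in 50 mM Na₂SO₄/10 mM MES/10 mM Tris/0.6 mM EGTA, pH 7.35, 32°C. I/V recorded −50 to +50 mV, including with 2 mM ATP. G from linear fit at 0 mV gives relative conductance. IC50 and maximum inhibition come from a four-parameter logistic fit. AA-dependence tested at 1 mM ATP, 2 mM ADP, 5 mM AMP. Mean ± SD, ≥3 experiments.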

mUCP1 = target: T2, mUCP1 (Mus musculus, UniProt P12242); conditions: 15 mol% AA, curve fitting
T2 sequence (P12242 1-307): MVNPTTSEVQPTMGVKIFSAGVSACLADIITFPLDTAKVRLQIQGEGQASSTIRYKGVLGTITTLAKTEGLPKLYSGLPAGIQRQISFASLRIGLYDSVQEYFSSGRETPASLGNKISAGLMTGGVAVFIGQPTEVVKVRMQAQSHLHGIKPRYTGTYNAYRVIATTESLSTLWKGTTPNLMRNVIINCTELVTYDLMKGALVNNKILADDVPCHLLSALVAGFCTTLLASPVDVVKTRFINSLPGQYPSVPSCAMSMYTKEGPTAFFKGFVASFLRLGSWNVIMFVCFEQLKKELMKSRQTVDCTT
Method in brief: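 Inclusion-body mouse protein reconstituted into DOPC/DOPE/CL (45:45:10) proteoliposomes. Planar bilayers made at 1.5 mg/ml lipid, AA 10 or 15 mol% in the lipid solution, sulfate/MES/Tris/EGTA buffer pH 7.35, 32°C. I/V swept −50 to +50 mV; G at zero voltage from linear fit, normalised to AA-only and UCP+AA membranes. Titrations of nucleotides or phosphate fitted by four-parameter logistic for IC50 and maximum inhibition. AA comparison used 1 mM ATP, 2 mM ADP, 2 mM AMP. Mean ± SD, ≥3 experiments.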

mUCP3 R278L = target: T3, mUCP3 R278L (Mus musculus, UniProt P56501, R278L); test: Relative conductance of UCP3 mutant in planar bilayer membranes; conditions: 3 mM ammonium-phosphate-dibasic; 15 mol% AA
T3 sequence (P56501 1-308 R278L): T1 sequence (P56501 1-308) with R278L

mUCP3 R184T = target: T4, mUCP3 R184T (Mus musculus, UniProt P56501, R184T); test: as above; conditions: 3 mM ammonium-phosphate-dibasic; 15 mol% AA
T4 sequence (P56501 1-308 R184T): T1 sequence (P56501 1-308) with R184T

mUCP3R84Q = target: T5, mUCP3R84Q (Mus musculus, UniProt P56501, R84Q); test: Relative conductance of UCP3 mutant in planar bilayer membranes; conditions: 3 mM ammonium-phosphate-dibasic; 15 mol% AA
T5 sequence (P56501 1-308 R84Q): T1 sequence (P56501 1-308) with R84Q
Method in brief: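 Arginine point mutants made by site-directed mutagenesis, expressed in E. coli Rosetta and reconstituted like wild type. Planar DOPC/DOPE/CL (45:45:10) bilayers carried 15 mol% AA; buffer pH 7.35, 32°C. Relative conductance compared with wild type after nucleotide addition: UCP1 mutants 5 mM ATP, ADP or AMP; UCP3 mutant 2 mM ATP, 4 mM ADP or 8 mM AMP. Mean ± SD, ≥3 experiments.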

- maximum inhibition of mUCP3 by Pi (mUCP3; curve fitting): ~ 60%
- extent of inhibition at high inhibitor concentration (mUCP3; DOPC/DOPE/CL membranes, pH 7.35, 32°C): only partial inhibition
- pIC50 (mUCP3; read-out: IC50 of Pi inhibition, curve fitting): ~3.00 and 3.00
- IC50 of mUCP1 inhibition by Pi compared with mUCP3 (mUCP1): similar
- maximum inhibition of mUCP1 by Pi compared with mUCP3 (mUCP1): similar
Compound: O=P(O)(O)O [Pi, inorganic phosphate]
- effect of mutation on inhibition by phosphate (mUCP3 R278L): none of the arginine mutations had any effect
- effect of mutation on inhibition by phosphate (mUCP3 R184T): none of the arginine mutations had any effect
- effect of mutation on inhibition by phosphate (mUCP3R84Q): none of the arginine mutations had any effect
